Laboratory results as given in the EternaBench riboswitch data.

Experiments:
MS2 coat protein [1] = assay: apparent Kd, MS2 coat protein; higher = weaker binding; RNA-MaP array; theophylline 2 mM where present
How it was run: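 Designs on Illumina sequencing-chip clusters, transcribed by stalled E. coli RNA polymerase, were exposed to SNAP-549-labelled MS2 coat protein in doubling steps from 0.7 or 1.5 nM up to 3 µM, without and then with constant ligand. The buffer held 100 mM Tris-HCl pH 7.5, 80 mM KCl, 4 mM MgCl2, BSA, DTT, yeast tRNA and Tween-20. Apparent Kd values are medians of filtered per-cluster binding-curve fits to green signal normalised to red-channel RNA signal and control-cluster median Fmax.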

MS2 coat protein [2] = assay: apparent Kd, MS2 coat protein; higher = weaker binding; RNA-MaP array
How it was run: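 On an Illumina sequencing chip, sequenced DNA templates served for transcription of the designed RNAs, which were then bound at room temperature by fluorescently labeled MS2 coat protein at 1.5 nM to 3 μM, with or without input ligand. Apparent Kd is the median of the fits to each cluster's binding curve. Only designs measured on at least 10 clusters were kept.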

[3] = designed as: ON switch for theophylline, no ligand
[4] = ligand present: theophylline, designed as: ON switch for theophylline
[5] = designed as: OFF switch for theophylline, no ligand
[6] = ligand present: theophylline, designed as: OFF switch for theophylline

Row | Sequence | apparent Kd (MS2 coat protein [1]; [3]) [nM] | apparent Kd (MS2 coat protein [1]; [4]) [nM] | apparent Kd (MS2 coat protein [1]; [5]) [nM] | apparent Kd (MS2 coat protein [1]; [6]) [nM] | also measured
1 | GAACAUGAGGAUCACCCAUGUAAAACAGAUACCAGUGAUAUAAUACACCCUUGGCAGCUGUAGCUGAAUAAUAAUUCCCUCAAGC | 15.5 | 18.4 |  |  | 
2 | AUUUUUCUAUCAGAUACCAGACAAUUUUAGACAUGAGGAUCACCCAUGUAUAGGGUGUUCGUCCCUUGGCAGCUGUUAAGUUUAA | 190 | 205 |  |  | 
3 | CAAACAUGAGGAUCACCCAUGUAAUCAGAUACCAGUGACGAAAGUCACCCUUGGCAGCUGAUUACUUUAGUUCUAAGGUGUUUGA |  |  | 92.6 | 56.6 | 
4 | UUUACAUGAGGAUCACCCAUGUGCCAUGAUACCAGACAUGAAAAUGUCCCUUGGCAGCAUGAAAGAUCCACGUCGGAAACGACGG | 176 | 308 |  |  | 
5 | UGAGAUCCUCAUGAUACCAGUGUACUACAUGAGGAUCACCCAUGUAGCAACAUCUGUAGACACCCUUGGCAGCAUGAGACCACGU | 18.3 | 23.7 |  |  | 
6 | AAACUGGGUGUAAAAUAAAUAAUCACUGAUACCAGACUAUAGUAUGUCCCUUGGCAGCAGAAACAUGAGGAUCACCCAUGUAAUA |  |  | 21.7 | 21.3 | 
7 | GCUGUAAGUGCAGAUACCAGCGUGUUAUAUUUCUAAUGACAUGAGGAUCACCCAUGUAAAUGCCCUUGGCAGCUGCACUUACAGC | 16.1 | 16.9 |  |  | 
8 | AUUAAUAGUUGUGAUACCAGACGAACAUGAGGAUCACCCAUGUAACUUUUAGGUGUUGUAGUCCCUUGGCAGCACUAUUUAGUUA | 42.7 | 35.3 |  |  | 
9 | AUGGCGUUGGUGUAGCUGUGAAAUGGCGAUACCAGCGUGGAAACACGCCCUUGGCAGCGCCAAAACAUGAGGAUCACCCAUGUUA |  |  | 20.1 | 96.6 | 
10 | GUAUGGAAACAUACUAUGGUAUCGUGAGAUACCAGUACAGAAAUGUACCCUUGGCAGCUCGCGCAUACAUGAGGAUCACCCAUGU |  |  | 18.1 | 25.7 | 
11 | AUAAUGGGUAUCGGAUUAUCAUGAUAUGAUACCAGAUACUUAGAUAUCCCUUGGCAGCAUGAGGACAUGAGGAUCACCCAUGUAU |  |  | 35 | 61.8 | 
12 | AAGGGUGAGUCUCUAAUCCGUUUGACGGAUACCAGCGAGAGAUAUCGCCCUUGGCAGCCGACGACAUGAGGAUCACCCAUGUAAA |  |  | 14.7 | 17.2 | 
13 | AAUAACAUGAGGAUCACCCAUGUAAAAGAUACCAGAGUGAUGAUCCUCCCUUGGCAGCUUAAAACGCUAUUGAUUACAAUAGCGA | 54.9 | 119 |  |  | 
14 | AGACAUGAGGAUCACCCAUGUAGUAUGGAUACCAGAUCCAGAUUUAUCCCUUGGCAGCUGUGGUACAGCGAUGGAUCGCUCCUAG |  |  | 23.4 | 27.8 | 
15 | AGACAUGAGGAUCACCCAUGUAGUACGGAUACCAGAUCCAGAUGCGUCCCUUGGCAGCUGUAGUACAGCGUUACAUCGCUCAUAG |  |  | 37.9 | 70.7 | 
16 | AGCGCUGUGCAUGAUACCAGCUACAUGAGGAUCACCCAUGUGCGUCAGAAAUGACUGUGUAGCCCUUGGCAGCAUAAAGCAUGUA |  |  | 19 | 58.8 | 
17 | UUUGAUAGAACAGAUACCAGCGUGUUAUAAAACAUGAGGAUCACCCAUGUAGUGAUCAAGCGCCCUUGGCAGCUGGUUUGUUAGG | 135 | 182 |  |  | 
18 | UACAUGAGGAUCACCCAUGUAUGAAUAGAUACCAGAUAAAAUAAGGUCCCUUGGCAGCUAGUGAAUAAAGGGUGGGUAAAAUAAU |  |  | 9.22 | 9.51 | 
19 | GAUCCUCAUACGGAUACCAGCGAAUAACAUGAGGAUCACCCAUGUAAUAAAGAAAAUAAAUGCCCUUGGCAGCCGAAUAGAUAGU | 166 | 69.4 |  |  | 
20 | UCACGAGGCCUGGAUACCAGCGACAUGAGGAUCACCCAUGUAUGAGGAUCAGCCAUGUUAUGCCCUUGGCAGCCACGAAGGUCAU |  |  | 14.6 | 94.5 | 
21 | AAUAUAAGUGUAAUUAUAUUUAUAUCUGAUACCAGACUCUCAUGUGUCCCUUGGCAGCAGUUACAUGAGGAUCACCCAUGUAUUA | 76 | 21.6 |  |  | 
22 | AUAAGGUAUCUGCUAUCCUCAUGAGCAGAUACCAGCUAGGAAACUAGCCCUUGGCAGCUGCAACAUGAGGAUCACCCAUGUAAUA |  |  | 409 | 92.3 | 
23 | ACAUGAGGAUCACCCAUGUUCCUCUUUGAUACCAGUGAGUUGUUUCGCCCUUGGCAGCGAGUGUUUGUUUUUUUGUUUUGUUUGG |  |  | 215 | 288 | 
24 | ACCCAUUUGUUAGGAUAUGACUCGAGACAGGUACAUGAGGAUCACCCAUGUUGUACAGGACCGUCUCAGAAGGAACGAACGUAU |  |  |  |  | apparent Kd (MS2 coat protein [2]; designed as: OFF switch for flavin mononucleotide, no ligand): 9.64 nM; apparent Kd (MS2 coat protein [2]; ligand present: flavin mononucleotide, designed as: OFF switch for flavin mononucleotide): 8.75 nM
25 | GUUCGUCCUACGGCCGCCACUAAAACACAUGAGGAUCACCCAUGUUAGUAUCCUGGCUGGUGUGAUAGGACCGGGUAGGGAAGAA |  |  |  |  | apparent Kd (MS2 coat protein [2]; designed as: OFF switch for tryptophan, no ligand): 12.1 nM; apparent Kd (MS2 coat protein [2]; ligand present: tryptophan, designed as: OFF switch for tryptophan): 24.1 nM
